# Compounds with a hit are over-represented: about 12% of the library has one in this group of screens.
# CHOP inh: CHOP inhibition in unfolded protein response. AID 2732. inhibition, % at 10 µM. CHO-K1 CHOP-promoter luciferase, tunicamycin-induced, 15-18 h. hit rate 3.8% among 220,000;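 active = compounds that reduced the stress-induced luciferase reporter signal by more than about 70% of percent inhibition, limit read from the data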;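 note: 0% = tunicamycin plus vehicle and 100% = wells without tunicamycin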
# Lmaj promast: reduces viability of Leishmania major promastigotes | resazurin fluorescence viability | inhibition, % at 10 µM | hit rate 9% among 200,000 | AID 1063; in the data active = inhibition above about 50%;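 note: promastigotes grown with compound for 44 hours at 28 °C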
# MT stabilize HCS: microtubule stabilization, imaging screen. HeLa tubulin immunostaining HCS, 24 h; share of cells brighter than vehicle mean+2SD. hit rate 0.83% among 200,000. % tubulin-high responders, % at 10 µM. AID 2205;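 active = plate Z-score above 3 for both tubulin-high and condensed-nucleus cell shares, with cell loss under 80%, at 10 µM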;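 note: anti alpha tubulin signal scored within the nucleus-defined area of each cell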
# b-catenin transl: modulators of beta-catenin nuclear translocation. hit rate 0.3% among 190,000. nuclear translocation activity, % at 5 µM. HeLa beta-catenin nuclear translocation, immunofluorescence imaging;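 active = nuclear translocation activity above 50% at 5 µM, with a well cell count of 50 or more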;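 note: per-cell ratio of nuclear to cytoplasmic median beta-catenin stain intensity; plate controls were DMSO negative control for no effect and GSK-3 inhibitor IX positive control for full effect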
#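 Read-out: Nuclear/cytoplasmic beta-catenin signal ratio, % activation | Assay system: Human HeLa cell line | Times: 24 h compound exposure at 37°C, 5% CO2 | Signal: Fluorescence imaging of beta-catenin antibody stain plus DAPI | Dosing: 5 µM primary, 0.02–20 µM confirmation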
# Autophagy mod: autophagy modulation, high-content screen; hit rate 0.98% among 190,000; MEF GFP-LC3 puncta imaging; test concentration mostly 10 µM; calls only at 10 µM (by protocol);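 active = percentage of spot-positive cells more than 3 SD above its plate mean, without a fluorescence outlier flag or 80% toxicity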;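 note: spot-positive cell cutoff set from DMSO-treated cells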
# Dynein transport: blocks dynein driven cargo transport along microtubules | 3617.4 mouse cells, GR-EGFP nuclear translocation imaging; test concentration mostly 20 µM; stimulated with dexamethasone, 1 µM; stronger effect = lower value | z-score, hits read low | hit rate 0.47% among 220,000 | AID 1381;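 active = plate z-score of nuclear minus cytoplasmic receptor signal below a set negative limit, without overly bright fluorescence or cell loss, cut at about -3.5 in these data, passing the limit was not always enough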;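 note: z-score of nuclear minus cytoplasmic ring GR-EGFP intensity difference per well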
#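 Buffer or medium – tet-free medium with charcoal-stripped serum · Signal – automated 10x imaging of fixed Hoechst-stained cells · Also added – dexamethasone agonist, 1.0 µM final, for 30 min · Incubation – induction 48 h, compound 1 h, agonist 30 min · Read-out – GR-EGFP nuclear translocation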
# CHOP inh conf: confirmation of CHOP induction inhibitors. shares compounds with CHOP inh. CHO-CHOP promoter luciferase reporter, tunicamycin-induced, luminescence. inhibition, % at 10 µM. hit rate 45% among 2,100;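 active = mean of three repeat readings of reporter signal inhibition above a set limit, cut at about 70% in these data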;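 note: 0% = tunicamycin plus vehicle and 100% = wells lacking tunicamycin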
# An asterisk follows results filed as active; i = inactive; · = no result given.
SMILES,CHOP inh,Lmaj promast,MT stabilize HCS,b-catenin transl,Autophagy mod,Dynein transport,CHOP inh conf
Cc1ccc(CNS(=O)(=O)c2ccccc2[N+](=O)[O-])cc1,-17,-6,2,0,i,0.8,·
CC(C)(C)c1nc2c(C#N)c(-c3ccc(Cl)cc3)ccn2n1,101*,14,1,2,i,0.29,21
Cc1occc1C(=O)Nc1sc2c(c1C(N)=O)CCCCC2,96*,1,3,·,i,-0.38,11
CCOC(=O)c1ccc(N/C=C\C(=O)c2cccc(OC)c2)cc1,-46,-6,2,4,i,0.022,·
CCNC(=O)NC(=O)CSc1nc2ccccc2n1CCOC,15,0,3,0,i,-0.11,·
CN(CCCC[C@H](CNCc1ccc(-c2ccccc2)cc1)N1C[C@H](c2ccccc2)N(CCc2ccc(Cl)c(Cl)c2)C(=O)C1=O)Cc1ccc(-c2ccccc2)cc1,107*,·,·,0,·,1.4,112*
O=C(Nc1ccc(O)c(-c2nc3ccccc3s2)c1)c1cc(=O)c2ccccc2o1,108*,44,2,-2,i,-0.45,21
Cc1ccccc1OCC(=O)NNC(=O)c1ccc(-c2ccccc2)cc1,105*,0,2,-2,i,0.73,19
Cc1ccnc(N2C(=O)c3cccc4c([N+](=O)[O-])ccc(c34)C2=O)c1,106*,100*,4,1,i,3.3,-53
CCOC(=O)CSc1nc(N)c(C#N)c(CC(C)C)c1C#N,18,-7,5,-4,i,-0.64,·
C/C(CCc1ccc2c(c1)OCO2)=N\N=C(/N)SC1CC(=O)N(c2ccc(Cl)cc2)C1=O (stereo unspecified),97*,3,3,-2,i,0.024,2
Cc1ccc(O)c(-c2cc(-c3ccccc3F)[nH]n2)c1,104*,9,3,0,i,-0.89,8
CC1CCN(c2nc3ccc(C(=O)O)cc3s2)CC1,97*,-2,3,-4,i,-0.41,108*
COc1ccccc1/C=C/C(=O)NCC(=O)n1nc(C)cc1C,20,·,·,0,·,0.33,·
C/C(=N\NC(=O)COc1ccc(C(C)(C)C)cc1)c1ccc(N2CCOCC2)cc1,101*,74*,1,-3,i,-0.58,92*
O=C(CSc1nc2ccc(Cl)cc2[nH]1)c1c[nH]c2ccccc12,101*,28,2,0,i,0.79,26
CCn1cc(C(=O)N2CCc3ccccc32)c(=O)c2cc(S(=O)(=O)N(C)C3CCCCC3)ccc21,-1,5,4,-6,i,-1.1,·
O=S(=O)(Oc1ccccc1/C=N/n1cnnc1)c1ccccc1,5,1,3,0,i,-0.071,·
O=C(OCn1ncc(Cl)c(Cl)c1=O)c1ccc(F)cc1,107*,98*,2,·,i,-2.9,123*
O=C1Nc2ccccc2OC1CC(=O)N1CCOCC1 (stereo unspecified),30,-6,5,·,i,-0.26,·
O=C1/C(=C/c2ccncc2)SC(=S)N1C1CCS(=O)(=O)C1 (stereo unspecified),104*,100*,2,2,i,-3,103*
CC(C(=O)Nc1ccc(OCc2ccccc2)cc1)N1CCCC1 (stereo unspecified),2,19,3,2,i,1.4,·
COc1ccccc1C(=O)NC(=Nc1nc2ccccc2o1)NC(=O)c1ccccc1OC,106*,100*,2,-1,i,-0.012,134*
O=c1[nH][nH]c(=O)n1-c1ccccc1,3,-7,3,-4,i,-0.23,·
Cc1ccc(NC(=O)Nc2nnc(-c3ccncc3)s2)cc1C,104*,36,3,5,i,-0.44,68
Clc1ccc(C(c2ccccc2)N2CCNCC2)cc1 (stereo unspecified),11,46,2,·,i,-0.23,·
